The record followed here is ChEMBL document CHEMBL1287735, “Synthesis of new acylsulfamoyl benzoxaboroles as potent inhibitors of HCV NS3 protease” (Bioorg Med Chem Lett, 2010).

The nature of data set [1]: Inhibition of HCV genotype 1 a NS3/4A protease by FRET assay. Details: species or system Hepatitis C virus subtype 1a.
Data set [2] relates to Hepatitis C virus. Kind of data set: Antiviral activity against HCV genotype 1a transfected in human hepatoma cell assessed as inhibition of viral replication. It is filed as functional, organism-based, Hepacivirus hominis. Conditions: subtype 1a.
Data set [3] concerns Hepatitis C virus. As to the kind of experiment: Antiviral activity against HCV genotype 1b transfected in human hepatoma cell assessed as inhibition of viral replication. It is filed as functional, organism-based, Hepacivirus hominis.
The nature of data set [4]: Clearance in Sprague-Dawley rat at 1 mg/kg, iv. Conditions: in vivo. The data set is classed as ADME, organism-based. More on the design: dose 1 mg/kg, route intravenous. The procedure, abridged:
(§1)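 Rats (n = 3 per route) received compound orally at 5 mg/kg or intravenously at 1 mg/kg. Plasma drug levels were measured with a limit of detection of 0.5 ng/mL, and no PK data were generated for samples below it.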

The subject of data set [5] is Rattus norvegicus. As to the kind of experiment: (§2) AUC (0 to infinity) in Sprague-Dawley rat at 5 mg/kg, po. It is filed as ADME, organism-based, Plasma. Details: time infinity, dose 5 mg/kg, route oral. Conditions: in vivo, BLD = below limit of detection. The procedure, abridged:
as §1

The test system of data set [6] is Rattus norvegicus. Kind of data set: Metabolic absorption in Sprague-Dawley rat at 5 mg/kg, po. The data set is classed as ADME, organism-based. More on the design: dose 5 mg/kg, route oral. The settings on record: in vivo. The procedure, abridged: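 Rats (n = 3 per route) were dosed orally at 5 mg/kg and intravenously at 1 mg/kg. Value calculated from portal vein drug concentrations after oral dosing relative to those after IV dosing. Limit of detection 0.5 ng/mL.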

In data set [7] the test system is Rattus norvegicus. Kind of data set: (§3) Oral bioavailability in Sprague-Dawley rat at 5 mg/kg. It is filed as ADME, organism-based. The settings on record: in vivo, BLD = below limit of detection. The procedure, abridged:
(§4)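 Dosing was oral at 5 mg/kg and IV at 1 mg/kg (n = 3 each). Bioavailability was calculated from jugular vein drug concentrations after oral administration relative to IV administration. Limit of detection 0.5 ng/mL.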

The nature of data set [8]: as §2. It is filed as ADME, organism-based, Plasma. More on the design: time infinity, dose 5 mg/kg, route oral. The settings on record: Sprague-Dawley, plasma. The procedure, abridged: as §1
Data set [9] in a line: as §3. It is filed as ADME, organism-based. Conditions: Sprague-Dawley, in vivo. The procedure, abridged: as §4

As usually defined, the IC50 is the concentration needed to halve the response being measured. The term EC50 denotes the concentration that produces a half-maximal response. Broadly, the clearance is the volume of plasma or blood freed of the substance per unit of time. The low end stands for a low capacity for elimination, the high end for a high capacity for elimination. `O=C(N[C@H]1CCCCC/C=C\[C@@H]2C[C@@]2(C(=O)NS(=O)(=O)c2ccc3c(c2)B(O)OC3)NC(=O)[C@@H]2C[C@@H](OC(=O)N3Cc4cccc(F)c4C3)CN2C1=O)OC1CCCC1` gave an IC50 in [1] of 0.8 nM. In addition, the EC50 amounted to 66 nM with Hepatitis C virus [2] and 8 nM in the data set on Hepatitis C virus [3]. In [4], this compound gave a clearance of 111 mL/min/kg. In addition, the AUC entry in the data set with Rattus norvegicus [5] is “BLD”. In the data set with Rattus norvegicus [6] (BLD = below limit of detection), the Activity result was “BLD”. The F result in the data set on Rattus norvegicus [7] was “BLD”.

In data set [1], `O=C(N[C@H]1CCCCC/C=C\[C@@H]2C[C@@]2(C(=O)NS(=O)(=O)c2ccc3c(c2)COB3O)NC(=O)[C@@H]2C[C@@H](OC(=O)N3Cc4cccc(F)c4C3)CN2C1=O)OC1CCCC1` registered an IC50 of 0.8 nM. The results for the EC50 in the data set on Hepatitis C virus [2] and in the data set with Hepatitis C virus [3] were 70 nM and 12 nM, respectively.

In the case of `C=C[C@@H]1C[C@]1(NC(=O)[C@@H]1C[C@@H]2CN1C(=O)[C@H](C(C)(C)C)NC(=O)OCC(C)(C)CCCCc1cccc3c1CN(C3)C(=O)O2)C(=O)NS(=O)(=O)c1ccc2c(c1)B(O)OC2`, in [1], the midpoint of inhibition, the IC50, lay at 0.4 nM. The EC50 in the data set with Hepatitis C virus [2] was 78 nM; with Hepatitis C virus [3] it was 20 nM.

`C=C[C@@H]1C[C@]1(NC(=O)[C@@H]1C[C@@H]2CN1C(=O)[C@H](C(C)(C)C)NC(=O)OCC(C)(C)CCCCc1cccc3c1CN(C3)C(=O)O2)C(=O)NS(=O)(=O)c1ccc2c(c1)COB2O`: the IC50 in data set [1] stood at 0.6 nM. Besides, the figures for the half-maximal effective concentration (EC50) with Hepatitis C virus [2] and with Hepatitis C virus [3] were 66 nM and 15 nM, respectively.

As usually defined, the AUC(0-inf) is total exposure, with the tail of the curve extrapolated. High values mean high exposure, low ones low exposure. The bioavailability is dose-corrected exposure relative to a reference, in per cent. Regarding `C=C[C@@H]1C[C@]1(NC(=O)[C@@H]1C[C@@H]2CN1C(=O)[C@H](C(C)(C)C)NC(=O)OCC(C)(C)CCCCc1cccc3c1CN(C3)C(=O)O2)C(=O)NS(=O)(=O)c1cccc2c1COB2O`, the IC50 in [1] is 0.3 nM. For the same compound, the EC50 with Hepatitis C virus [2] is 52 nM; in the data set on Hepatitis C virus [3], 12 nM. Besides, the clearance in [4] was 82 mL/min/kg. The same compound had an AUC(0-inf) in data set [8] of 14 ng·h/mL. The compound further returned an Activity in the data set on Rattus norvegicus [6] of 1.6%. This compound also displayed a bioavailability in data set [9] of 1.2%.

For the compound `CC(C)(C)OC(=O)N[C@H]1CCCCC/C=C\[C@@H]2C[C@@]2(C(=O)NS(=O)(=O)C2CC2)NC(=O)[C@@H]2C[C@@H](OC(=O)N3Cc4cccc(F)c4C3)CN2C1=O` [DANOPREVIR], in data set [1], the IC50 was found to be 0.4 nM. For the same compound, the EC50 with Hepatitis C virus [2] is 1 nM; in the data set on Hepatitis C virus [3], 1.1 nM. Moreover, in data set [4], the clearance was 10.7 mL/min/kg. The AUC(0-inf) in data set [8] turned out to be 1750 ng·h/mL. The Activity with Rattus norvegicus [6] came out at 17.4%. In data set [9], the bioavailability stood at 20%.
